Experiments:
Coagulation factor X = Coagulation factor X (Homo sapiens, UniProt P00742); experiment: Inhibitory activity against serine protease factor Xa
Prothrombin [1] = biological target: T1, Prothrombin (Homo sapiens, UniProt P00734); experiment: Concentration required to double plasma clotting prothrombin time; type: functional, cell-free
Outline: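 Standard plasma coagulation assays, APTT and PT respectively. The value is the inhibitor concentration that doubles plasma clotting time.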

Trypsin = Trypsin (Homo sapiens, UniProt P07477+P07478+P35030); experiment: Inhibitory activity against coagulation factor trypsin; type: protein assay
Prothrombin [2] = biological target: T1, Prothrombin; experiment: Inhibitory concentration in dilute prothrombin time assay; type: functional
Outline: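 Dilute prothrombin time assay, run as PT with diluted thromboplastin reagent. The value is the inhibitor concentration giving 50% inhibition of dPT.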

Prothrombin [3] = biological target: T1, Prothrombin; experiment: Inhibitory activity against coagulation factor II (thrombin)
[4] = biological target: Tissue-type plasminogen activator (Homo sapiens, UniProt P00750); experiment: Inhibitory activity against human tissue plasminogen activator
Tissue-type plasminogen activator, sequence (P00750 whole entry): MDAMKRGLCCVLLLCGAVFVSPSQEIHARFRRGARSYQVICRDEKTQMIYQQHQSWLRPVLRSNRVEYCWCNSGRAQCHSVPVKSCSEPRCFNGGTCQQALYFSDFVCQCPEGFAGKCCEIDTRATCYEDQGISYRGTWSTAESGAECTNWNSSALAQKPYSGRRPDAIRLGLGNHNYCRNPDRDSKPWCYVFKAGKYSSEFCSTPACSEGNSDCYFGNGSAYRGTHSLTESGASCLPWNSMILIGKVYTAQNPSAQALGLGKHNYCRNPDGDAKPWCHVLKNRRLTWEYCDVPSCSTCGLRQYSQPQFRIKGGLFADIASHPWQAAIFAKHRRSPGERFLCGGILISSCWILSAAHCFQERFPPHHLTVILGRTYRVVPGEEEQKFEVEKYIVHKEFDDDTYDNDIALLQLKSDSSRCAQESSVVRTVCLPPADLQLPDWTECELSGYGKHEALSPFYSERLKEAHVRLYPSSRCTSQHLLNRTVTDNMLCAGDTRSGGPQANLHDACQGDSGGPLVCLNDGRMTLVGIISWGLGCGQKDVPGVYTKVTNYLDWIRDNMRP

Coagulation factor X, sequence (P00742 41-179 limits assumed): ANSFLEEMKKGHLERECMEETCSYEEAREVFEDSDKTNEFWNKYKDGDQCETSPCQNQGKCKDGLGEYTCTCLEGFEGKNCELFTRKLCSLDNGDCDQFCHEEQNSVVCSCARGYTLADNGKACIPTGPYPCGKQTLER
Coagulation factor X, sequence (P00742 235-488 limits assumed): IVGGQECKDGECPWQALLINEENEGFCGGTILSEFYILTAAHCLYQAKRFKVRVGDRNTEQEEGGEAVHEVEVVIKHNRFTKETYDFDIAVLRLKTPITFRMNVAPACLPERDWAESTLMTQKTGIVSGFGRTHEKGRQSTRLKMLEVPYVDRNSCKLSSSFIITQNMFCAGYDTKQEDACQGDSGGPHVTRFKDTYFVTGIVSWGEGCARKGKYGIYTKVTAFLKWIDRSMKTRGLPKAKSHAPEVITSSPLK

Row | Ki (Coagulation factor X) | Concentration (Prothrombin [1]) | Ki (Trypsin) | IC50 (Prothrombin [2]) | Ki (Prothrombin [3]) | Ki [4] | SMILES
1 | 2.9 µM | – | – | – | – | – | O=C(c1cc2ccccc2n1Cc1cc(-c2ccc(Cl)s2)on1)N1CCC(Oc2ccncc2)CC1
2 | 0.012 µM | 6.2 µM | > 100 µM | 0.37 µM | > 10 µM | > 100 µM | O=C(NC1CN(c2ccncc2)C1)c1cc2ccccc2n1Cc1cc(-c2ccc(Cl)s2)on1
3 | – | 30.7 µM | > 100 µM | 1.55 µM | > 10 µM | > 100 µM | CN1CCC(NC(=O)c2cc3ccccc3n2Cc2cc(-c3ccc(Cl)s3)on2)CC1
4 | 0.161 µM | – | – | – | – | – | CC(C)N1CCC(CNC(=O)c2cc3ccccc3n2Cc2cc(-c3ccc(Cl)s3)on2)CC1
5 | 0.225 µM | – | – | – | – | – | CC(C)N1CC(NC(=O)c2cc3ccccc3n2Cc2cc(-c3ccc(Cl)s3)on2)C1
6 | 0.345 µM | – | – | – | – | – | CC(C)CN1CC(NC(=O)c2cc3ccccc3n2Cc2cc(-c3ccc(Cl)s3)on2)C1
7 | – | 19.6 µM | > 100 µM | 1.79 µM | 8.22 µM | > 100 µM | O=C(NC1CCN(C2CC2)CC1)c1cc2ccccc2n1Cc1cc(-c2ccc(Cl)s2)on1
8 | – | 5.41 µM | > 100 µM | 0.42 µM | 2.76 µM | > 100 µM | CC(C)N1CCC(NC(=O)c2cc3ccccc3n2Cc2cc(-c3ccc(Cl)s3)on2)CC1

Continued, compound first:

Row | SMILES | Ki (Coagulation factor X) | Concentration (Prothrombin [1]) | Ki (Trypsin) | IC50 (Prothrombin [2]) | Ki (Prothrombin [3]) | Ki [4]
9 | CC(C)N1CC(CNC(=O)c2cc3ccccc3n2Cc2cc(-c3ccc(Cl)s3)on2)C1 | 0.839 µM | – | – | – | – | –
10 | CCN1CCC(NC(=O)c2cc3ccccc3n2Cc2cc(-c3ccc(Cl)s3)on2)CC1 | – | 9.02 µM | > 100 µM | 0.37 µM | > 10 µM | > 100 µM
11 | O=C(NC1CCN(C2CCOCC2)CC1)c1cc2ccccc2n1Cc1cc(-c2ccc(Cl)s2)on1 | 0.095 µM | – | – | – | – | –
12 | CS(=O)(=O)N1CCC(NC(=O)c2cc3ccccc3n2Cc2cc(-c3ccc(Cl)s3)on2)CC1 | 0.125 µM | – | – | – | – | –
13 | O=C(c1cc2ccccc2n1Cc1cc(-c2ccc(Cl)s2)on1)N1CCC(Nc2ccncc2)CC1 | – | 5.78 µM | > 100 µM | 0.19 µM | 3.16 µM | 64 µM
14 | CCCN1CCC(NC(=O)c2cc3ccccc3n2Cc2cc(-c3ccc(Cl)s3)on2)CC1 | – | 15.6 µM | – | 1.56 µM | – | –
15 | O=C(NC1CCN(c2ccncc2)CC1)c1cc2ccccc2n1Cc1cc(-c2ccc(Cl)s2)on1 | – | 6.04 µM | > 100 µM | 0.23 µM | > 10 µM | > 100 µM
16 | O=C(NC1CCN(C2CCCCC2)CC1)c1cc2ccccc2n1Cc1cc(-c2ccc(Cl)s2)on1 | 0.106 µM | – | – | – | – | –
17 | O=C(NC1CCN(C2CCCC2)CC1)c1cc2ccccc2n1Cc1cc(-c2ccc(Cl)s2)on1 | 0.071 µM | – | – | – | – | –
18 | CC(C)N1CC[C@@H](NC(=O)c2cc3ccccc3n2Cc2cc(-c3ccc(Cl)s3)on2)C1 | – | 13.7 µM | > 100 µM | 0.62 µM | > 10 µM | > 100 µM
